# What was measured:
# Assay type in all cases: functional
# Cryptococcus neoformans [1] = test: Antimicrobial activity against Cryptococcus neoformans IM 983036 isolate at 12.5 ug/ml after 48 hrs
# Outline: (§1)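 Clinical Cryptococcus isolates kept on Sabouraud-dextrose agar slopes; inoculum 1–5 × 10³ CFU/mL. Quinoline DMSO stocks were diluted in RPMI-1640 to final 100–6.25 µg/mL, with DMSO ≤2%. An equal volume of inoculum was added (200 µL per well). Run in triplicate.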
# Cryptococcus neoformans [2] = test: Antimicrobial activity against Cryptococcus neoformans IM 00319 isolate at 50 ug/ml after 48 hrs
# Outline: (§2)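 Percent growth inhibition in 96-well microplates. Compound stocks in DMSO (≤2%) were diluted in RPMI-1640 to final 100–6.25 µg/mL, and 100 µL inoculum was added (final 200 µL). Controls were a growth well (inoculum with matching DMSO, no compound) and a sterility well (no inoculum). Inhibition was calculated against growth and sterility wells.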
# Cryptococcus neoformans [3] = test: Antimicrobial activity against Cryptococcus neoformans IM 031631 isolate at 6.25 ug/ml after 48 hrs; outline: as §2
# Candida albicans [4] = test: Antimicrobial activity against Candida albicans ATCC 10231 at 6.25 ug/ml after 24 hrs; settings: ATCC 10231, 24 h
# Outline: (§3)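 Growth-inhibition microplate test. Strains are grown on Sabouraud-chloramphenicol agar for 48 h at 30 °C, and inoculum is added to RPMI-1640 containing compound at a final 100–6.25, with DMSO ≤2%. Each strain has a growth control (same DMSO, no compound) and a sterility control.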
# Candida albicans [5] = test: Antimicrobial activity against Candida albicans C130 isolate at 100 ug/ml after 24 hrs; outline: as §3
# Cryptococcus neoformans [6] = test: Antimicrobial activity against Cryptococcus neoformans ATCC 32264 at 6.25 ug/ml after 48 hrs; settings: ATCC 32264, 48 h; outline: as §2
# Candida albicans [7] = test: Antimicrobial activity against Candida albicans C127 isolate at 25 ug/ml after 24 hrs; settings: C127, 24 h; outline: as §3
# Cryptococcus neoformans [8] = test: Antimicrobial activity against Cryptococcus neoformans IM 961951 isolate at 6.25 ug/ml after 48 hrs; outline: as §1
# Cryptococcus neoformans [9] = test: Antimicrobial activity against Cryptococcus neoformans IM 00319 isolate at 6.25 ug/ml after 48 hrs; outline: as §2
# Pichia kudriavzevii [10] = test: Antimicrobial activity against Candida krusei C117 isolate at 50 ug/ml after 24 hrs; outline: as §2
# Cryptococcus neoformans [11] = test: Antimicrobial activity against Cryptococcus neoformans ATCC 32264 at 25 ug/ml after 48 hrs; settings: ATCC 32264, 48 h; outline: as §2
# Cryptococcus neoformans [12] = test: Antimicrobial activity against Cryptococcus neoformans IM 042074 isolate at 50 ug/ml after 48 hrs; outline: as §2
# Candida tropicalis [13] = test: Antimicrobial activity against Candida tropicalis C131 isolate at 25 ug/ml after 24 hrs; outline: as §2
# Nakaseomyces glabratus [14] = test: Antimicrobial activity against Candida glabrata C115 isolate at 25 ug/ml after 24 hrs; outline: as §2
# Cryptococcus neoformans [15] = test: Antimicrobial activity against Cryptococcus neoformans IM 961951 isolate at 25 ug/ml after 48 hrs; outline: as §1
# Cryptococcus neoformans [16] = test: Antimicrobial activity against Cryptococcus neoformans IM 052470 isolate at 25 ug/ml after 48 hrs; outline: as §2
# Candida parapsilosis [17] = test: Antimicrobial activity against Candida parapsilosis C124 isolate at 6.25 ug/ml after 24 hrs; settings: Lodderomyces parapsilosis; outline: as §2
# Pichia kudriavzevii [18] = test: Antimicrobial activity against Candida krusei C117 isolate at 6.25 ug/ml after 24 hrs; outline: as §2
# Candida parapsilosis [19] = test: Antimicrobial activity against Candida parapsilosis C124 isolate at 100 ug/ml after 24 hrs; settings: Lodderomyces parapsilosis; outline: as §2
# Candida albicans [20] = test: Antimicrobial activity against Candida albicans C126 isolate at 25 ug/ml after 24 hrs; outline: as §3
# Cryptococcus neoformans [21] = test: Antimicrobial activity against Cryptococcus neoformans IM 972751 isolate at 6.25 ug/ml after 48 hrs; outline: as §1
# Candida parapsilosis [22] = test: Antimicrobial activity against Candida parapsilosis C124 isolate at 12.5 ug/ml after 24 hrs; settings: Lodderomyces parapsilosis; outline: as §2
# Candida albicans [23] = test: Antimicrobial activity against Candida albicans ATCC 10231 at 50 ug/ml after 24 hrs; settings: ATCC 10231, 24 h; outline: as §3
# Candida albicans [24] = test: Antimicrobial activity against Candida albicans C129 isolate at 50 ug/ml after 24 hrs; outline: as §3
# Candida albicans [25] = test: Antimicrobial activity against Candida albicans C130 isolate at 6.25 ug/ml after 24 hrs; outline: as §3
# Cryptococcus neoformans [26] = test: Antimicrobial activity against Cryptococcus neoformans ATCC 32264 at 12.5 ug/ml after 48 hrs; settings: ATCC 32264, 48 h; outline: as §2
# Candida albicans [27] = test: Antimicrobial activity against Candida albicans C130 isolate at 25 ug/ml after 24 hrs; outline: as §3
# Candida tropicalis [28] = test: Antimicrobial activity against Candida tropicalis C131 isolate at 50 ug/ml after 24 hrs; outline: as §2
# Pichia kudriavzevii [29] = test: Antimicrobial activity against Candida krusei C117 isolate at 25 ug/ml after 24 hrs; outline: as §2
# Cryptococcus neoformans [30] = test: Antimicrobial activity against Cryptococcus neoformans IM 042074 isolate at 6.25 ug/ml after 48 hrs; outline: as §2
# Nakaseomyces glabratus [31] = test: Antimicrobial activity against Candida glabrata C115 isolate at 50 ug/ml after 24 hrs; outline: as §2
# Cryptococcus neoformans [32] = test: Antimicrobial activity against Cryptococcus neoformans IM 983040 isolate at 6.25 ug/ml after 48 hrs; outline: as §1
# Cryptococcus neoformans [33] = test: Antimicrobial activity against Cryptococcus neoformans IM 983040 isolate at 25 ug/ml after 48 hrs; outline: as §1
# Cryptococcus neoformans [34] = test: Antimicrobial activity against Cryptococcus neoformans IM 961951 isolate at 100 ug/ml after 48 hrs; outline: as §2
# Cryptococcus neoformans [35] = test: Antimicrobial activity against Cryptococcus neoformans IM 983040 isolate at 100 ug/ml after 48 hrs; outline: as §1
# Cryptococcus neoformans [36] = test: Antimicrobial activity against Cryptococcus neoformans IM 983040 isolate at 50 ug/ml after 48 hrs; outline: as §1
# Candida albicans [37] = test: Antimicrobial activity against Candida albicans C127 isolate at 12.5 ug/ml after 24 hrs; settings: C127, 24 h; outline: as §3
# Pichia kudriavzevii [38] = test: Antimicrobial activity against Candida krusei C117 isolate at 12.5 ug/ml after 24 hrs; outline: as §2
# Cryptococcus neoformans [39] = test: Antimicrobial activity against Cryptococcus neoformans IM 983036 isolate at 6.25 ug/ml after 48 hrs; outline: as §1
# Candida tropicalis [40] = test: Antimicrobial activity against Candida tropicalis C131 isolate at 100 ug/ml after 24 hrs; outline: as §2
# Candida albicans [41] = test: Antimicrobial activity against Candida albicans C128 isolate at 100 ug/ml after 24 hrs; outline: as §3
# Cryptococcus neoformans [42] = test: Antimicrobial activity against Cryptococcus neoformans IM 972724 isolate at 100 ug/ml after 48 hrs; outline: as §1
# Cryptococcus neoformans [43] = test: Antimicrobial activity against Cryptococcus neoformans IM 042074 isolate at 12.5 ug/ml after 48 hrs; outline: as §2
# Cryptococcus neoformans [44] = test: Antimicrobial activity against Cryptococcus neoformans ATCC 32264 at 100 ug/ml after 48 hrs; settings: ATCC 32264, 48 h; outline: as §2
# Candida albicans [45] = test: Antimicrobial activity against Candida albicans ATCC 10231 at 12.5 ug/ml after 24 hrs; settings: ATCC 10231, 24 h; outline: as §3
# Cryptococcus neoformans [46] = test: Antimicrobial activity against Cryptococcus neoformans IM 031631 isolate at 25 ug/ml after 48 hrs; outline: as §2
# Candida parapsilosis [47] = test: Antimicrobial activity against Candida parapsilosis C124 isolate at 50 ug/ml after 24 hrs; settings: Lodderomyces parapsilosis; outline: as §2
# Candida albicans [48] = test: Antimicrobial activity against Candida albicans ATCC 10231 at 100 ug/ml after 24 hrs; settings: ATCC 10231, 24 h; outline: as §3
smiles,measurement,setting,value
c1ccc2nc(-c3ccncc3)ccc2c1,inhibition at 12.5 µg/mL,Cryptococcus neoformans [1],20%
same,inhibition at 50 µg/mL,Cryptococcus neoformans [2],80%
same,inhibition at 6.25 µg/mL,Cryptococcus neoformans [3],12%
same,inhibition at 6.25 µg/mL,Candida albicans [4],19%
same,inhibition at 100 µg/mL,Candida albicans [5],84%
same,inhibition at 6.25 µg/mL,Cryptococcus neoformans [6],83%
same,inhibition at 25 µg/mL,Candida albicans [7],0%
same,inhibition at 6.25 µg/mL,Cryptococcus neoformans [8],4%
same,inhibition at 6.25 µg/mL,Cryptococcus neoformans [9],12%
same,inhibition at 50 µg/mL,Pichia kudriavzevii [10],3%
same,inhibition at 25 µg/mL,Cryptococcus neoformans [11],100%
same,inhibition at 50 µg/mL,Cryptococcus neoformans [12],87%
same,inhibition at 25 µg/mL,Candida tropicalis [13],60%
same,inhibition at 25 µg/mL,Nakaseomyces glabratus [14],4%
same,inhibition at 25 µg/mL,Cryptococcus neoformans [15],78%
same,inhibition at 25 µg/mL,Cryptococcus neoformans [16],53%
same,inhibition at 6.25 µg/mL,Candida parapsilosis [17],0%
same,inhibition at 6.25 µg/mL,Pichia kudriavzevii [18],0%
same,inhibition at 100 µg/mL,Candida parapsilosis [19],55%
same,inhibition at 25 µg/mL,Candida albicans [20],0%
same,inhibition at 6.25 µg/mL,Cryptococcus neoformans [21],0%
same,inhibition at 12.5 µg/mL,Candida parapsilosis [22],0%
same,inhibition at 50 µg/mL,Candida albicans [23],73%
same,inhibition at 50 µg/mL,Candida albicans [24],82%
same,inhibition at 6.25 µg/mL,Candida albicans [25],0%
same,inhibition at 12.5 µg/mL,Cryptococcus neoformans [26],90%
same,inhibition at 25 µg/mL,Candida albicans [27],48%
same,inhibition at 50 µg/mL,Candida tropicalis [28],75%
same,inhibition at 25 µg/mL,Pichia kudriavzevii [29],0%
same,inhibition at 6.25 µg/mL,Cryptococcus neoformans [30],68%
same,inhibition at 50 µg/mL,Nakaseomyces glabratus [31],4%
same,inhibition at 6.25 µg/mL,Cryptococcus neoformans [32],0%
same,inhibition at 25 µg/mL,Cryptococcus neoformans [33],12%
same,inhibition at 100 µg/mL,Cryptococcus neoformans [34],97%
same,inhibition at 100 µg/mL,Cryptococcus neoformans [35],45%
same,inhibition at 50 µg/mL,Cryptococcus neoformans [36],34%
same,inhibition at 12.5 µg/mL,Candida albicans [37],0%
same,inhibition at 12.5 µg/mL,Pichia kudriavzevii [38],0%
same,inhibition at 6.25 µg/mL,Cryptococcus neoformans [39],0%
same,inhibition at 100 µg/mL,Candida tropicalis [40],100%
same,inhibition at 100 µg/mL,Candida albicans [41],88%
same,inhibition at 100 µg/mL,Cryptococcus neoformans [42],74%
same,inhibition at 12.5 µg/mL,Cryptococcus neoformans [43],76%
same,inhibition at 100 µg/mL,Cryptococcus neoformans [44],100%
same,inhibition at 12.5 µg/mL,Candida albicans [45],41%
same,inhibition at 25 µg/mL,Cryptococcus neoformans [46],57%
same,inhibition at 50 µg/mL,Candida parapsilosis [47],5%
same,inhibition at 100 µg/mL,Candida albicans [48],100%

# Reference: ChEMBL document CHEMBL1140069, “In vitro antifungal activity of polyfunctionalized 2-(hetero)arylquinolines prepared through imino Diels-Alder reactions” (2008)
